The source of these data is PubChem BioAssay.

The source made the active and inactive calls.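 Rule for the calls, unless noted: active = current rise at least 3 SD above the untreated control mean in each of two repeat wells; inactive = the rest.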

Test [1] can be described thus: nonspecific flux increase, KCNQ1-free cells – parental CHO cells, counter-screen for KCNQ1 potentiator project (AID 493006;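 active = duplicate-averaged activation above buffer control mean plus 5 SD of those controls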). Conditions: parental CHO-K1 cells, FluxOR thallium flux, at 10 µM; hits give high values. In outline: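 Material: untransfected host CHO-K1 cells with FluxOR thallium dye. Timing: overnight 37 °C plating, 90 min RT dye, 20 min compound. Detection: kinetic FluxOR fluorescence, 10 s baseline, 110 s after stimulus. Read-out basis: max-minus-min fluorescence over baseline, percent of buffer-to-R-L3 span. Replicates: duplicate wells per compound, percent values averaged.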
On the technique in general: The purpose of a counterscreen is to sort out artefacts and off-target activity.

Test [2] concerns the target Potassium voltage-gated channel subfamily KQT member 1 (Homo sapiens) (UniProt P51787). Kind of test: enhancement of KCNQ1 channel thallium flux – FluxOR thallium flux, CHO cells, duplicates, confirmation (AID 493007;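 active = potentiation averaged over duplicate wells exceeding buffer-only control mean by more than 3 SD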;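 for outcome: cells depolarized by a potassium plus thallium sulfate stimulus after compound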). The settings on record: KCNQ1 cell line, FluxOR thallium flux fluorescence, at 10 µM; hits give high values, % of reference activator effect, buffer zero. Summed up:
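Test system – KCNQ1-expressing CHO cell line · Incubation – FluxOR dye loading 90 min, compound exposure 20 min, room temperature · Detection – FluxOR Tl+ flux fluorescence, 10 s baseline plus 110 s recording · Controls – buffer-only wells as 0% and R-L3 activator as 100%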

Test [3] has as its target Potassium voltage-gated channel subfamily KQT member 2 (Rattus norvegicus) (UniProt O88943). The test is described as follows: KCNQ2 thallium flux enhancement – KCNQ2-CHO-K1 cells, selectivity assay for KCNQ1 potentiator project (AID 493009;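 active = mean duplicate potentiation above the buffer control mean plus 5 SD of buffer wells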;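 note: assay conditions were tuned for KCNQ1 rather than KCNQ2 modulators; signal is max minus min fluorescence divided by baseline after thallium stimulus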). The settings on record: FluxOR thallium flux fluorescence, at 10 µM; hits give high values, scaled: buffer 0, activator control 100.

For test [4], the target named is Potassium voltage-gated channel subfamily KQT member 1 (Homo sapiens) (UniProt P51787). The test is described as follows: KCNQ1 activators by electrophysiology – IonWorks patch clamp, KCNQ1-CHO cells, orthogonal assay for KCNQ1 potentiator project, confirmation (AID 493184). The settings on record: automated patch clamp current, at 10 µM; hits give high values. Summed up:
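Read-out: Percent current increase versus pre-compound level | Assay system: CHO cells carrying KCNQ1 | Measured by: Automated perforated-patch electrophysiology | Medium: External bath solution at pH 7.4 | Dosing: One dose, 10 µM final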
Background: In patch-clamp work, channel activity is measured electrically.

Test [5] concerns the target Potassium voltage-gated channel subfamily E member 1 (Homo sapiens) + Potassium voltage-gated channel subfamily KQT member 1 (Homo sapiens) (UniProt P15382+P51787). The test is described as follows: KCNQ1-E1 channel activation – thallium flux, CHO-K1 KCNQ1/E1 cells, selectivity assay for KCNQ1 potentiator project, confirmation (AID 493186;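 active = mean duplicate activation above the buffer control mean plus 5 SD of those controls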). The settings on record: FluxOR thallium flux, at 10 µM; hits give high values. In outline:
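Test system: CHO-K1 cells with KCNQ1/E1; dosing: one test concentration; signal: FluxOR Tl+ flux fluorescence, kinetic read; incubation: 90-min dye loading then 20-min compound exposure, both at room temperature; read-out basis: percent of R-L3 effect over buffer; replication: duplicate wells per compound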

Chain of Potassium voltage-gated channel subfamily KQT member 2 (Rattus norvegicus) (O88943 whole entry, looked up): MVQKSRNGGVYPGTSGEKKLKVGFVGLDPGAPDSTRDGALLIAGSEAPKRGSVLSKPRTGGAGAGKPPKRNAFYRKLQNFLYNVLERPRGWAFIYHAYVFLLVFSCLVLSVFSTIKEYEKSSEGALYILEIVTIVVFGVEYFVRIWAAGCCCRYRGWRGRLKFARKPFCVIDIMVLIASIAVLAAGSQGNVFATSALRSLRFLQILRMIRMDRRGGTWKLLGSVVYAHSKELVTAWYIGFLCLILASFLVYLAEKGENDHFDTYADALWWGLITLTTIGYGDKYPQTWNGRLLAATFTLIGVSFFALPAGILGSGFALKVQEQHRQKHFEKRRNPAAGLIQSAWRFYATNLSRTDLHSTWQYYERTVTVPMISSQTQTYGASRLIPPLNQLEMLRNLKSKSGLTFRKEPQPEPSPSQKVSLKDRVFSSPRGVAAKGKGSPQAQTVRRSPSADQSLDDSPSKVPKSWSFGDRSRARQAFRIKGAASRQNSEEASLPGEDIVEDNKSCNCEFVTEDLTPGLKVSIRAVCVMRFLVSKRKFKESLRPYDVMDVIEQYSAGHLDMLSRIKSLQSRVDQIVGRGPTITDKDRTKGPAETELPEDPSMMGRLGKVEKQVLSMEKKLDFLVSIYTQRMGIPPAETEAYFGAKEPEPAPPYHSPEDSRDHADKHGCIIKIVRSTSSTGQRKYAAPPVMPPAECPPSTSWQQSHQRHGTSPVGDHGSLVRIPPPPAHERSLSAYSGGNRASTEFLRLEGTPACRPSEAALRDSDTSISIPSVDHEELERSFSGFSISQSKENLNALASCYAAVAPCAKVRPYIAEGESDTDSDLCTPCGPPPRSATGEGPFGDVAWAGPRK
Chain of Potassium voltage-gated channel subfamily E member 1 (Homo sapiens) + Potassium voltage-gated channel subfamily KQT member 1 (Homo sapiens) (P51787 whole entry, looked up): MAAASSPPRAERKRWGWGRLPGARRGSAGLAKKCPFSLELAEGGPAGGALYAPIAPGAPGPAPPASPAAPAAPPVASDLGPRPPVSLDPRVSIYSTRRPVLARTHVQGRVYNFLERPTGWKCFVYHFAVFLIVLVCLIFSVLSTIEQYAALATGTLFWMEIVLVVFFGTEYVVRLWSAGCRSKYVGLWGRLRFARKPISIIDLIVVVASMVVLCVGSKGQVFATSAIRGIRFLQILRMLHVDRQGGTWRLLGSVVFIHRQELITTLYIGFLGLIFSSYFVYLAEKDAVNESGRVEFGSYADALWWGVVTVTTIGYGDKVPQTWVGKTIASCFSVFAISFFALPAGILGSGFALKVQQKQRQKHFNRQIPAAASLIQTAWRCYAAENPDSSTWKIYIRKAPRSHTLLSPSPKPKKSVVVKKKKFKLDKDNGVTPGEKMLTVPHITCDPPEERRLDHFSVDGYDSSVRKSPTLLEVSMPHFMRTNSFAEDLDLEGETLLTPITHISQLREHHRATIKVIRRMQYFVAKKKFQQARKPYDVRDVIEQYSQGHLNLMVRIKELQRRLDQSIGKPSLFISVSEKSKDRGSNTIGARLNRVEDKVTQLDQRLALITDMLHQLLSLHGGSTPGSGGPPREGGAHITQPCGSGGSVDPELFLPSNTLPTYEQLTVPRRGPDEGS
Chain of Potassium voltage-gated channel subfamily KQT member 1 (Homo sapiens) (P51787 whole entry, looked up): as above

For `CN1CCN(Cc2ccc(Sc3ccc(Cl)cc3)c([N+](=O)[O-])c2)CC1`, the result in test [1], in test [3], in test [4] and in test [5] was inactive. Besides, in test [2], the potentiation is 17.5% (active).
For `COCCCN1C(=O)C(=O)/C(=C(/O)c2ccc(C)cc2)C1c1ccccc1` (stereo not given), the outcome in test [1], in test [2], in test [3], in test [4] and in test [5] was inactive.
For `COc1ccc(C2(C)CC(C)(C)Nc3ccccc32)cc1` (stereo not given), the outcome in test [1], in test [3], in test [4] and in test [5] was inactive. For the same molecule, in test [2], the potentiation is 68.5% (active).
Regarding `COC(=O)N/N=C/c1cc(C)n(-c2ccc(Br)cc2)c1C`, the outcome in test [1], in test [2], in test [3], in test [4] and in test [5] was inactive.
Regarding `CCSc1nnc(-c2ccncc2)n1Cc1ccccc1`, the outcome in test [1], in test [2], in test [3], in test [4] and in test [5] was inactive.
In the case of `S=c1[nH]nc(-c2ccco2)n1/N=C/C(Cl)=C/c1ccccc1`, the outcome in test [1], in test [3], in test [4] and in test [5] was inactive. Further, in test [2], the potentiation was 26% (active).
Consider `COc1ccc(Cl)cc1C(=O)NNC(=S)NC(=O)c1cc(-c2ccccc2)nc2ccccc12`, for which the result in test [1], in test [2], in test [3], in test [4] and in test [5] was inactive.
Take `S=c1[nH]c(-c2cccs2)cn1-c1ccccc1`: the result in test [1], in test [4] and in test [5] was inactive. The potentiation is 26% (active) in test [2] and 151% (active) in test [3].
Consider `COc1cc(NC(=S)N2CCC(C(O)(c3ccccc3)c3ccccc3)CC2)cc(OC)c1`, for which the outcome in test [1], in test [4] and in test [5] was inactive. Further, the potentiation in test [2] was 20.5% (active); in test [3] it was 156% (active).
Take `CCOC(=O)SC1=N/C(=C\c2ccc(N(C)C)cc2)C(=O)S1`: the outcome in test [1], in test [2], in test [3] and in test [4] was inactive. Further, the activation in test [5] is 15.3% (active).
Regarding `Cc1nn(Cc2ccc(Cl)cc2)c(C)c1NC(=O)c1cc(-c2ccco2)on1`, the result in test [1], in test [2], in test [3], in test [4] and in test [5] was inactive.
As for `N#CC(c1ccccc1)c1ccc2c(C(F)(F)F)cc(C(F)(F)F)nc2n1` (stereo not given), the result in test [1], in test [3], in test [4] and in test [5] was inactive. For the same molecule, the potentiation in test [2] was 129% (active).
`Cc1ccc(S(=O)(=O)/N=C(\N)Nc2nc(C)c3ccccc3n2)cc1`: the outcome in test [1], in test [2], in test [3], in test [4] and in test [5] was inactive.
For the molecule `S=C(N/N=C/c1cccc2ccccc12)Nc1cccc(Cl)c1`, the outcome in test [1], in test [3], in test [4] and in test [5] was inactive. Besides, the potentiation in test [2] was 59.5% (active).
In the case of `CCCOC(=O)C1=C(C)NC2=C(C(=O)CCC2)C1c1ccc(N(C)C)cc1` (stereo not given), the outcome in test [1], in test [2], in test [3], in test [4] and in test [5] was inactive.
For `COc1cc2c(cc1OC)CN(CCC(=O)c1ccc(Br)cc1)CC2`, the outcome in test [1], in test [2], in test [3], in test [4] and in test [5] was inactive.
Take `Cc1cc(C(=O)CCl)c(C)n1-c1cccc([N+](=O)[O-])c1`: the outcome in test [1], in test [2], in test [3], in test [4] and in test [5] was inactive.
Take `COc1ccc(C2CC(c3c(-c4ccccc4)c4cc(Cl)ccc4[nH]c3=O)=NN2S(C)(=O)=O)cc1OC` (stereo not given): the result in test [1], in test [2], in test [3], in test [4] and in test [5] was inactive.
With `CCN(c1ccccc1)S(=O)(=O)c1ccc(NC(=S)NC(=O)c2ccc(Br)o2)cc1`, the outcome in test [1], in test [4] and in test [5] was inactive. Besides, the potentiation is 76% (active) in test [2] and 168% (active) in test [3].
For `S=C(NN=C1CCCCCC1)Nc1ccc(Cl)cc1`, the result in test [1], in test [2], in test [3], in test [4] and in test [5] was inactive.
For the molecule `COC(=O)N1C(=O)[C@@](Cc2ccccc2)(c2ccccc2)N1C(=O)OC`, the result in test [1], in test [3], in test [4] and in test [5] was inactive. Moreover, in test [2], the potentiation was 24% (active).
With `CCOC(=O)N/C(N)=N/c1nc2ccccc2s1`, the outcome in test [1], in test [2], in test [3], in test [4] and in test [5] was inactive.
Take `S=c1[nH]nc(-c2ccc(Br)o2)n1Cc1ccccc1`: the outcome in test [1], in test [2], in test [3], in test [4] and in test [5] was inactive.
`Cc1ccc(NC2=C(Cl)C(=O)OC2OC(=O)c2ccc(C)cc2)cc1` (stereo not given): the result in test [1], in test [2], in test [3], in test [4] and in test [5] was inactive.
With `CCOC(=O)N1CCN(C(=S)NC(=O)c2ccc(Br)cc2)CC1`, the result in test [1], in test [2], in test [3], in test [4] and in test [5] was inactive.
Regarding `O=S(=O)(Nc1cccnc1)c1ccc(Cl)cc1`, the result in test [1], in test [2], in test [3], in test [4] and in test [5] was inactive.
With `Cn1ccnc1C(=O)c1cccc([N+](=O)[O-])c1`, the result in test [1], in test [3], in test [4] and in test [5] was inactive. Further, in test [2], the potentiation was 18.5% (active).
Take `CN(C1CCCCC1)S(=O)(=O)c1ccc(NC(=S)NC(=O)c2cccs2)cc1`: the outcome in test [1], in test [4] and in test [5] was inactive. Also, the potentiation is 30% (active) in test [2] and 155% (active) in test [3].
`O=C(NNc1cc(N2CCOCC2)nc(N2CCOCC2)n1)C12CC3CC(CC(C3)C1)C2`: the outcome in test [1], in test [3], in test [4] and in test [5] was inactive. Moreover, in test [2], the potentiation was 51% (active).
